Assay results published in ChEMBL document CHEMBL1145462, “In vivo pharmacodynamic activity of the glycopeptide dalbavancin” (Antimicrob Agents Chemother, 2007).
Converted amounts (≈) assume the structure as drawn.

Columns and labels:
[1] = tested on: Staphylococcus aureus; assay: AUC/MIC ratio of Staphylococcus aureus Smith infected neutropenic mouse thigh infection model at 50.7 mg/kg, ip administered every 24 hrs by 1-log killing experiment; assay type: functional; conditions: route intraperitoneal
[2] = tested on: Staphylococcus aureus; assay: AUC/MBC ratio of Staphylococcus aureus Smith infected neutropenic mouse thigh infection model at 148 mg/kg, ip administered every 72 hrs by 2-log killing experiment; assay type: functional; conditions: route intraperitoneal
[3] = Cmax in bacterial pathogen-infected neutropenic Swiss ICR mouse thigh infection model at 2.5 mg/kg, ip; assay type: ADME, organism-based; design: dose 2.5 mg/kg, route intraperitoneal; conditions: in vivo
Summary of the method: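 Single-dose serum PK in thigh-infected neutropenic mice; intraperitoneal dalbavancin (0.2 ml/dose) at 2.5–80 mg/kg. Blood from groups of three mice at 0.5–96 h by retroorbital aspiration; plasma level by Bacillus subtilis microbiologic assay (detection limit 0.10 mg/liter). Noncompartmental analysis; AUC by trapezoidal rule from mean concentrations, extrapolated to infinity.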

[4] = tested on: Streptococcus pneumoniae; assay: Bactericidal activity against penicillin-susceptible Streptococcus pneumoniae ATCC 10813 infected neutropenic Swiss ICR mouse thigh infection model assessed as drug level causing 2-log reduction of bacterial count at 1.34 mg/kg, ip dosed every 24 hrs; assay type: functional; conditions: route intraperitoneal
Summary of the method: (§1)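 Neutropenic mice (cyclophosphamide ip 150 mg/kg day −4, 100 mg/kg day −1, then every 48 h) received 0.1 ml log-phase inoculum per thigh under halothane. Intraperitoneal dalbavancin started 2 h later and was given for 6 days at q12h, q24h, q36h or q72h, two mice per regimen. Thigh CFU were counted at 144 h. Endpoint doses relative to start-of-therapy counts came from Hill-model nonlinear regression and are expressed per 24 h.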

[5] = tested on: Staphylococcus aureus; assay: Bactericidal activity in ip dosed […] Staphylococcus aureus ATCC 29213 infected neutropenic mouse thigh infection model assessed as reduction of colony count after 96 hrs by time kill study; assay type: functional, Thigh muscle
Summary of the method: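 Neutropenic mice (cyclophosphamide ip 150 mg/kg day −4, 100 mg/kg day −1, then every 48 h) infected in thigh with 0.1 ml log-phase inoculum (10^6.6–10^7.6 CFU/ml) under halothane. Single ip doses of 5, 10, 20, 40, or 80 mg/kg were given 2 h later. Two mice sampled at 0.5–96 h. Thighs processed for CFU, reported as mean ± SD log10 CFU/thigh.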

[6] = tested on: Streptococcus pneumoniae; assay: Bactericidal activity in ip dosed penicillin-susceptible Streptococcus pneumoniae ATCC 10813 infected neutropenic mouse thigh infection model assessed as reduction of colony count after 48 hrs by time kill study; assay type: functional, Thigh muscle
Summary of the method: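 Neutropenic mice with thigh infection treated 2 h post-inoculation with single ip doses of 0.625, 1.25, 2.5, 5 or 10 mg/kg. Two mice per time point, sampled 0.5–96 h, with untreated controls. Thighs processed for CFU, reported as mean ± standard deviation log10 CFU/thigh.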

[7] = tested on: Staphylococcus aureus; assay: Antibacterial activity against Staphylococcus aureus ATCC 25923 in presence of 95% mouse serum; assay type: functional
Summary of the method: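 MIC determined in broth, heat-treated (100°C, 30 min) 95% mouse serum, and 95% mouse serum ultrafiltrate, using arithmetic dilutions of 0.02 mg/liter per tube. Protein binding estimated as (MIC in 95% serum − MIC in ultrafiltrate)/MIC in 95% serum.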

[8] = tested on: Staphylococcus aureus; assay: AUC/MIC ratio of Staphylococcus aureus 31005 infected neutropenic mouse thigh infection model at 127 mg/kg, ip administered every 72 hrs by 2-log killing experiment; assay type: functional; conditions: route intraperitoneal
[9] = tested on: Staphylococcus aureus; assay: AUC/MBC ratio of Staphylococcus aureus 33591 infected neutropenic mouse thigh infection model at 33.5 mg/kg, ip administered every 24 hrs by 2-log killing experiment; assay type: functional; conditions: route intraperitoneal
[10] = AUC in bacterial pathogen-infected neutropenic Swiss ICR mouse thigh infection model at 40 mg/kg, ip; assay type: ADME, organism-based; design: dose 40 mg/kg, route intraperitoneal; conditions: in vivo
Summary of the method: (§2)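 Thigh-infected neutropenic mice received single intraperitoneal doses (2.5, 5, 10, 20, 40, 80 mg/kg; 0.2 ml/dose). Blood was drawn by retroorbital aspiration from groups of three mice at 0.5, 1, 2, 4, 6, 24, 48, 72 and 96 h. Plasma levels were measured by microbiologic assay with Bacillus subtilis (detection limit 0.10 mg/liter). Noncompartmental analysis was used: half-life by linear least-squares regression, AUC by trapezoidal rule.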

[11] = tested on: Staphylococcus aureus; assay: AUC/MBC ratio of Staphylococcus aureus Smith infected neutropenic mouse thigh infection model at 50.7 mg/kg, ip administered every 24 hrs by 1-log killing experiment; assay type: functional; conditions: route intraperitoneal
[12] = tested on: Staphylococcus aureus; assay: AUC/MBC ratio of methicillin-resistant Staphylococcus aureus infected neutropenic mouse thigh infection model at 37.7 mg/kg, ip administered every 24 hrs by static effect experiment; assay type: functional; conditions: route intraperitoneal
[13] = Half life in bacterial pathogen-infected neutropenic Swiss ICR mouse thigh infection model at 5 mg/kg, ip; assay type: ADME, organism-based; design: dose 5 mg/kg, route intraperitoneal; conditions: in vivo; summary of the method: as §2
[14] = tested on: Streptococcus pneumoniae; assay: Bactericidal activity against penicillin-susceptible Streptococcus pneumoniae ATCC 10813 infected neutropenic Swiss ICR mouse thigh infection model assessed as drug level causing 1-log reduction of bacterial count at 2.3 mg/kg, ip dosed every 12 hrs; assay type: functional; conditions: route intraperitoneal; summary of the method: as §1
[15] = tested on: Staphylococcus aureus; assay: Antibacterial activity against methicillin-resistant Staphylococcus aureus by microdilution method; assay type: functional
Summary of the method: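 MICs in duplicate on at least two occasions by standard CLSI broth microdilution; S. aureus grown and quantified in Mueller-Hinton broth/agar.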

[16] = tested on: Streptococcus pneumoniae; assay: AUC/MIC ratio of Streptococcus pneumoniae 1293 infected neutropenic mouse thigh infection model at 0.55 mg/kg, ip administered every 24 hrs by 1-log killing experiment; assay type: functional; conditions: route intraperitoneal
[17] = tested on: Staphylococcus aureus; assay: AUC/MBC ratio of Staphylococcus aureus 31005 infected neutropenic mouse thigh infection model at 67.7 mg/kg, ip administered every 72 hrs by static effect experiment; assay type: functional; conditions: route intraperitoneal
[18] = tested on: Staphylococcus aureus; assay: AUC/MBC ratio of methicillin-resistant Staphylococcus aureus infected neutropenic mouse thigh infection model at 45.3 mg/kg, ip administered every 24 hrs by 1-log killing experiment; assay type: functional; conditions: route intraperitoneal
[19] = tested on: Staphylococcus aureus; assay: AUC/MIC ratio of Staphylococcus aureus 33591 infected neutropenic mouse thigh infection model at 114 mg/kg, ip administered every 72 hrs by 2-log killing experiment; assay type: functional; conditions: route intraperitoneal

For `CN[C@H]1C(=O)N[C@@H]2Cc3ccc(cc3)Oc3cc4cc(c3O[C@@H]3O[C@H](C(=O)O)[C@@H](O)[C@H](O)[C@H]3NC(=O)CCCCCCCCC(C)C)Oc3ccc(cc3Cl)[C@@H](O)[C@@H]3NC(=O)[C@H](NC(=O)[C@@H]4NC(=O)[C@@H](NC2=O)c2cc(cc(O)c2Cl)Oc2cc1ccc2O)c1ccc(O)c(c1)-c1c(O[C@H]2O[C@H](CO)[C@@H](O)[C@H](O)[C@@H]2O)cc(O)cc1[C@@H](C(=O)NCCCN(C)C)NC3=O` [DALBAVANCIN], the RatioAUC/MIC [1] was 248, the Ratio [2] was 122 and the Cmax [3] was 7400 ng/mL. For the same compound, the Activity [4] was 1.75, the Activity [5] was 4 and the Activity [6] was 4. The MIC [7] was 32 µg/mL, the RatioAUC/MIC [8] was 364 and the Ratio [9] was 74.3. The AUC [10] was 10600 µg·h/mL, the Ratio [11] was 119 and the Ratio [12] was 93. The half-life [13] was 9.6 h, the Activity [14] was 2.8 and the MBC [15] was 0.25 µg/mL (≈ 0.138 µM). It also gave an MIC [15] of 0.06 µg/mL (≈ 0.033 µM), a RatioAUC/MIC [16] of 21.7 and a Ratio [17] of 112. For the same compound, the Ratio [18] was 109 and the RatioAUC/MIC [19] was 195.
